Assay results: PMC10582660 (Clinical and Translational Science, 2023)
Where two headings read alike, the source gives them in different places. Marks after values point to notes of the source that are not given here.

Experiments:
[1] = Follow-up exploratory clinical study: plasma pharmacokinetics; assay type: in vivo, human; details: follow-up study; for AUC0–48h green tea/baseline ratio (90% CI) / Cmax,1 green tea/baseline ratio (90% CI): acute green tea vs baseline; for AUC0–48h, geometric mean (CV%) / t max,1, median (range) / Cmax: plasma; for Cmax: read-out: Cmax,1, geometric mean (CV%)
How it was run: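 Six healthy adults (3 male, 3 female) in sequential arms ≥7 days apart: oral test compound with water, then with acute brewed green tea, then tea alone. Plasma sampled 0–48 h at the main-study times. Analysed by UHPLC–MS/MS for parent and glucuronides. […] Green tea/baseline ratios on log-transformed data, paired two-tailed t-test.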

[2] = assay type: in vivo, human; details: for AUC0–96h, geometric mean (CV%) / AUC0–48h, geometric mean (CV%) / t 1/2, geometric mean (CV%) / t max,1, median (range): plasma, raloxifene 60 mg oral
How it was run: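 Open-label fixed-sequence crossover in 16 healthy adults (8 male, 8 female), arms ≥7 days apart, fasted from midnight. Oral 60 mg test compound tablet with 240 mL water at 50°C (baseline) or brewed green tea. Acute: tea (one bag, 240 mL water, 80°C, 3 min, cooled to 50°C) given with dose, then at 4 and 8 h. Chronic: tea three times daily for 4 days, then day 5 as acute.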

[3] = 16 healthy adults, baseline (water)

O=C(c1ccc(OCCN2CCCCC2)cc1)c1c(-c2ccc(O[C@@H]3O[C@H](C(=O)O)[C@@H](O)[C@H](O)[C@H]3O)cc2)sc2cc(O)ccc12 [Raloxifene 4′‐glucuronide, raloxifene 4′‐glucuronide]
Metabolite‐to‐parent AUC0–48h ratio, geometric mean (CV%) ([1]; acute green tea): 184 (25) | AUC0–48h green tea/baseline ratio (90% CI) [1]: 0.93 (0.81–1.06) | Cmax,1 green tea/baseline ratio (90% CI) [1]: 0.79 (0.68–0.93) | Metabolite‐to‐parent AUC0–48h ratio, geometric mean (CV%) ([1]; baseline): 179 (23) | AUC0–48h, geometric mean (CV%) ([1]; acute green tea): 1368 (50) ^* nM‐h | t max,1, median (range) ([1]; acute green tea): 1 (0.5–1) h | t max,1, median (range) ([1]; baseline): 1.25 (1–3) h | AUC0–48h, geometric mean (CV%) ([1]; six healthy adults, baseline): 1473 (50) nM‐h | Cmax ([1]; acute green tea): 75 nM | Cmax ([1]; baseline): 94.4 nM | Metabolite‐to‐parent AUC0–96h ratio, geometric mean (CV%) ([2]; acute green tea): 161 (36) | AUC0–48h green tea/baseline ratio (90% CI) ([2]; acute green tea vs baseline): 0.54 (0.43–0.68) | AUC0–96h green tea/baseline ratio (90% CI) ([2]; acute green tea vs baseline): 0.57 (0.45–0.73) | Cmax,1 green tea/baseline ratio (90% CI) ([2]; acute green tea vs baseline): 0.42 (0.31–0.57) | t 1/2 green tea/baseline ratio (90% CI) ([2]; acute green tea vs baseline): 0.91 (0.72–1.16) | Metabolite‐to‐parent AUC0–96h ratio, geometric mean (CV%) ([2]; baseline (water)): 160 (34) | Metabolite‐to‐parent AUC0–96h ratio, geometric mean (CV%) ([2]; chronic green tea): 159 (34) | AUC0–48h green tea/baseline ratio (90% CI) ([2]; chronic green tea vs baseline): 0.57 (0.43–0.76) | AUC0–96h green tea/baseline ratio (90% CI) ([2]; chronic green tea vs baseline): 0.65 (0.51–0.82) | Cmax,1 green tea/baseline ratio (90% CI) ([2]; chronic green tea vs baseline): 0.46 (0.31–0.70) | t 1/2 green tea/baseline ratio (90% CI) ([2]; chronic green tea vs baseline): 0.92 (0.72–1.18) | AUC0–96h, geometric mean (CV%) [2, 3]: 2350 (45) nM‐h | AUC0–48h, geometric mean (CV%) ([2]; acute green tea): 1080 (55) nM‐h | AUC0–96h, geometric mean (CV%) ([2]; acute green tea): 1350 (69)** nM‐h | t 1/2, geometric mean (CV%) ([2]; acute green tea): 15.9 (66) h | t max,1, median (range) ([2]; acute green tea): 1.5 (0.5–6) h | AUC0–48h, geometric mean (CV%) ([2]; baseline (water)): 1990 (48) nM‐h | t 1/2, geometric mean (CV%) ([2]; baseline (water)): 17.0 (57)^b h | t max,1, median (range) ([2]; baseline (water)): 1.25 (0.25–4) h | AUC0–48h, geometric mean (CV%) ([2]; chronic green tea): 1134 (56) nM‐h | AUC0–96h, geometric mean (CV%) ([2]; chronic green tea): 1520 (76)* nM‐h | t 1/2, geometric mean (CV%) ([2]; chronic green tea): 15.6 (48)^b h | t max,1, median (range) ([2]; chronic green tea): 1.25 (0.5–3) h

O=C(c1ccc(OCCN2CCCCC2)cc1)c1c(-c2ccc(O)cc2)sc2cc(O[C@@H]3O[C@H](C(=O)O)[C@@H](O)[C@H](O)[C@H]3O)ccc12 [Raloxifene 6‐glucuronide, raloxifene 6‐glucuronide]
Metabolite‐to‐parent AUC0–48h ratio, geometric mean (CV%) ([1]; acute green tea): 22 (50) | AUC0–48h green tea/baseline ratio (90% CI) [1]: 0.88 (0.73–1.06) | Cmax,1 green tea/baseline ratio (90% CI) [1]: 0.73 (0.60–0.88) | Metabolite‐to‐parent AUC0–48h ratio, geometric mean (CV%) ([1]; baseline): 23 (47) | AUC0–48h, geometric mean (CV%) ([1]; acute green tea): 166 (61) nM‐h | t max,1, median (range) ([1]; acute green tea): 1 (1–3) h | t max,1, median (range) ([1]; baseline): 1.25 (1–3) h | AUC0–48h, geometric mean (CV%) ([1]; six healthy adults, baseline): 189 (46) nM‐h | Cmax ([1]; acute green tea): 6.85 nM | Cmax ([1]; baseline): 9.39 nM | Metabolite‐to‐parent AUC0–96h ratio, geometric mean (CV%) ([2]; acute green tea): 39 (43) | AUC0–48h green tea/baseline ratio (90% CI) ([2]; acute green tea vs baseline): 0.57 (0.45–0.74) | AUC0–96h green tea/baseline ratio (90% CI) ([2]; acute green tea vs baseline): 0.60 (0.47–0.77) | Cmax,1 green tea/baseline ratio (90% CI) ([2]; acute green tea vs baseline): 0.38 (0.23–0.63) | t 1/2 green tea/baseline ratio (90% CI) ([2]; acute green tea vs baseline): 1.08 (0.90–1.31) | Metabolite‐to‐parent AUC0–96h ratio, geometric mean (CV%) ([2]; baseline (water)): 37 (45) | Metabolite‐to‐parent AUC0–96h ratio, geometric mean (CV%) ([2]; chronic green tea): 37 (44) | AUC0–48h green tea/baseline ratio (90% CI) ([2]; chronic green tea vs baseline): 0.59 (0.43–0.79) | AUC0–96h green tea/baseline ratio (90% CI) ([2]; chronic green tea vs baseline): 0.67 (0.53–0.86) | Cmax,1 green tea/baseline ratio (90% CI) ([2]; chronic green tea vs baseline): 0.50 (0.35–0.73) | t 1/2 green tea/baseline ratio (90% CI) ([2]; chronic green tea vs baseline): 0.92 (0.76–1.12) | AUC0–96h, geometric mean (CV%) [2, 3]: 535 (48) nM‐h | AUC0–48h, geometric mean (CV%) ([2]; acute green tea): 255 (68) nM‐h | AUC0–96h, geometric mean (CV%) ([2]; acute green tea): 324 (79)* nM‐h | t 1/2, geometric mean (CV%) ([2]; acute green tea): 20.5 (36)^b h | t max,1, median (range) ([2]; acute green tea): 1.5 (0.5–4) h | AUC0–48h, geometric mean (CV%) ([2]; baseline (water)): 444 (56) nM‐h | t 1/2, geometric mean (CV%) ([2]; baseline (water)): 18.9 (40)^b h | t max,1, median (range) ([2]; baseline (water)): 1.5 (1–4) h | AUC0–48h, geometric mean (CV%) ([2]; chronic green tea): 261 (57) nM‐h | AUC0–96h, geometric mean (CV%) ([2]; chronic green tea): 360 (78) nM‐h | t 1/2, geometric mean (CV%) ([2]; chronic green tea): 17.8 (46)^c h | t max,1, median (range) ([2]; chronic green tea): 1.5 (1–6) h
